Experimental data as given in ChEMBL document CHEMBL1649510, “Nonsense and missense mutations in FCY2 and FCY1 genes are responsible for flucytosine resistance and flucytosine-fluconazole cross-resistance in clinical isolates of Candida lusitaniae” (2009).

Key:
Assay type in all cases: functional
Clavispora lusitaniae [1] = experiment: Antifungal activity against Candida lusitaniae CL42 by microdilution method
How it was run: (§1)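 CLSI broth microdilution using twofold dilutions in RPMI 1640 with about 10³ cells/ml, incubated 48 h at 35°C. Final ranges were 0.5–256 μg/ml flucytosine and 0.25–128 μg/ml fluconazole. Cross-resistance was tested with a flucytosine gradient at constant fluconazole (8 or 16 μg/ml). MIC was read by automated plate reader as the lowest concentration giving 50% growth inhibition versus the drug-free control.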

Clavispora lusitaniae [2] = experiment: Antifungal activity against Candida lusitaniae CL174 by microdilution method; how it was run: as §1
Clavispora lusitaniae [3] = experiment: Antifungal activity against Candida lusitaniae CL119 by microdilution method; how it was run: as §1
Clavispora lusitaniae [4] = experiment: Antifungal activity against fcy1(1-26)-deficient Candida lusitaniae by microdilution method; how it was run: as §1
Clavispora lusitaniae [5] = experiment: Antifungal activity against Candida lusitaniae 42720 by microdilution method; how it was run: as §1
Clavispora lusitaniae [6] = experiment: Antifungal activity against Candida lusitaniae 6936 by microdilution method; how it was run: as §1
Clavispora lusitaniae [7] = experiment: Antifungal activity against Candida lusitaniae CL26 by microdilution method; how it was run: as §1
Clavispora lusitaniae [8] = experiment: Antifungal activity against Candida lusitaniae CL32 by microdilution method; how it was run: as §1
Clavispora lusitaniae [9] = experiment: Antifungal activity against Candida lusitaniae CL216 by microdilution method; how it was run: as §1
Clavispora lusitaniae [10] = experiment: Antifungal activity against Candida lusitaniae CL38 by microdilution method; how it was run: as §1
Clavispora lusitaniae [11] = experiment: Antifungal activity against REPF URA3 fcy1-deficient Candida lusitaniae by microdilution method; how it was run: as §1
Clavispora lusitaniae [12] = experiment: Antifungal activity against Candida lusitaniae CL38-5 expressing FCY2 gene by microdilution method; how it was run: as §1
Clavispora lusitaniae [13] = experiment: Antifungal activity against Candida lusitaniae CL128 by microdilution method; how it was run: as §1
Clavispora lusitaniae [14] = experiment: Antifungal activity against Candida lusitaniae CL38-5 expressing URA3 gene by microdilution method; how it was run: as §1
Clavispora lusitaniae [15] = experiment: Antifungal activity against Candida lusitaniae CL31 by microdilution method; how it was run: as §1
Clavispora lusitaniae [16] = experiment: Antifungal activity against fcy1-deficient Candida lusitaniae by microdilution method; how it was run: as §1
Clavispora lusitaniae [17] = experiment: Antifungal activity against fcy1(1-119)-deficient Candida lusitaniae by microdilution method; how it was run: as §1
Clavispora lusitaniae [18] = experiment: Antifungal activity against Candida lusitaniae CL29 by microdilution method; how it was run: as §1
Clavispora lusitaniae [19] = experiment: Antifungal activity against Candida lusitaniae CL38-5 expressing FCY21 gene by microdilution method; how it was run: as §1
Clavispora lusitaniae [20] = experiment: Antifungal activity against Candida lusitaniae CL48 by microdilution method; how it was run: as §1

Measured: MIC

OC(Cn1cncn1)(Cn1cncn1)c1ccc(F)cc1F [FLUCONAZOLE]
4 µg/mL: Clavispora lusitaniae [1]
1 µg/mL: Clavispora lusitaniae [2] | Clavispora lusitaniae [3] | Clavispora lusitaniae [9] | Clavispora lusitaniae [13]
≤ 0.25 µg/mL: Clavispora lusitaniae [7] | Clavispora lusitaniae [8]
2 µg/mL: all other assays above

Nc1nc(=O)[nH]cc1F [FLUCYTOSINE]
128 µg/mL: Clavispora lusitaniae [4] | Clavispora lusitaniae [8] | Clavispora lusitaniae [16] | Clavispora lusitaniae [17] | Clavispora lusitaniae [18]
64 µg/mL: Clavispora lusitaniae [1] | Clavispora lusitaniae [2] | Clavispora lusitaniae [7]
≤ 0.5 µg/mL: Clavispora lusitaniae [5] | Clavispora lusitaniae [6] | Clavispora lusitaniae [11] | Clavispora lusitaniae [12]
32 µg/mL: all other assays above
